Calls of active or inactive are those of the source.

From ChEMBL document CHEMBL1139382, “6-Methoxy-N-alkyl isatin acylhydrazone derivatives as a novel series of potent selective cannabinoid receptor 2 inverse agonists: design, synthesis, and binding mode prediction” (J Med Chem, 2009) come the findings set out here.

The target of experiment [1] is T1, Cannabinoid receptor 2 (Homo sapiens, UniProt P34972). The experiment in a line: Inverse agonist activity at human recombinant CB2 receptor expressed CHO cells membrane by [35S]GTPgamma binding assay. It counts as functional, cell membranes. The method in brief: (§1)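 GTPγ[35S] binding in CHO membranes expressing recombinant hCB1 or hCB2. Membranes preincubated with GDP (30 μM solution) on ice for at least 15 min, then mixed with GTPγ[35S] and WGA SPA beads. Incubated 1 h at room temperature, centrifuged, held 1 h more, then counted. Eight concentrations (0.001–10 μM) in duplicate, reported as the mean of two. Emax expressed as % of the reference agonist.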

Experiment [2] concerns the target T1, Cannabinoid receptor 2. The experiment in a line: Inverse agonist activity at human recombinant CB2 receptor expressed CHO cells membrane by [35S]GTPgamma binding assay relative to 2-((1R,2R,5R)-5-hydroxy-2-(3-hydroxypropyl)cyclohexyl)-5-(2-methyloctan-2-yl)phenol. It counts as functional, cell membranes. The method in brief: as §1
Experiment [3] addresses T2, Cannabinoid receptor 1 (Homo sapiens, UniProt P21554). Description: Inverse agonist activity at human recombinant CB1 receptor expressed CHO cells membrane by [35S]GTPgamma binding assay. It is filed as functional, cell membranes. Summed up: as §1
The target of experiment [4] is T1, Cannabinoid receptor 2. Description: Binding affinity to CB2 receptor. Summed up:
(§2)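 Competition binding on membranes of CHO-K1 cells expressing hCB2 (0.25 μg protein/well). Buffer was 50 mM Tris pH 7.4, 2.5 mM EDTA, 0.5% BSA, with 1 nM [3H]-labelled reference ligand. Nonspecific binding defined with 10 μM unlabelled ligand. Incubated 60 min at 30 °C, then filtered and counted by liquid scintillation. Duplicates at several concentrations. IC50 from a one-site fit, converted to Ki by Cheng–Prusoff.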

For experiment [5], the system named is Rattus norvegicus. The experiment in a line: Inhibition of (3-benzyl-3-methyl-2,3-dihydrobenzofuran-6-yl)(piperidin-1-yl)methanone-induced antiallodynic activity in L5/L6 spinal nerve tight ligated neuropathic pain Sprague-Dawley rat model assessed as paw withdrawal threshold at 10 mg/kg, ip administered 15 mins before 3-benzyl-3-methyl-2,3-dihydrobenzofuran-6-yl)(piperidin-1-yl)methanone challenge. It counts as functional, organism-based. The arrangement: dose 10 mg/kg. Summed up:
(§3)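 Adult male Sprague–Dawley rats (120–150 g). Left L5 and L6 spinal nerves tightly ligated with 6–0 silk under isoflurane. Tested 10–14 days after ligation. Drugs given ip. Vehicle was N-methylpyrrolidone 30%, propylene glycol 30%, ethanol 10%, Cremophor 10% and water. For […], given 15 min before the ip CB2 agonist. Von Frey up–down 50% withdrawal threshold (cutoff 15 g) and %MPE, n = 5 per group.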

Experiment [6] addresses T1, Cannabinoid receptor 2. The experiment in a line: Displacement of [3H] 2-((1R,2R,5R)-5-hydroxy-2-(3-hydroxypropyl)cyclohexyl)-5-(2-methyloctan-2-yl)phenol from human CB2 receptor expressed CHO-K1 cells by liquid scintillation counting. It is filed as cell-based. The method in brief:
as §2

The target of experiment [7] is T2, Cannabinoid receptor 1. Description: Inverse agonist activity at human recombinant CB1 receptor expressed CHO cells membrane by [35S]GTPgamma binding assay relative to 2-((1R,2R,5R)-5-hydroxy-2-(3-hydroxypropyl)cyclohexyl)-5-(2-methyloctan-2-yl)phenol. It is filed as functional, cell membranes. The method in brief: as §1
In experiment [8] the test system is Rattus norvegicus. Description: Antiallodynic activity in Sprague-Dawley rat L5/L6 spinal nerve tight ligated neuropathic pain model assessed as paw withdrawal threshold at 10 mg/kg, ip […] ipsilateral injured paw. It counts as functional, organism-based. On the set-up: dose 10 mg/kg. The method in brief: as §3
Experiment [9] has as its target T1, Cannabinoid receptor 2. The experiment in a line: Agonist activity at human CB2 receptor expressed CHO cells by [35S]GTPgamma binding assay. It is filed as functional, cell-based.
The target of experiment [10] is T1, Cannabinoid receptor 2. Description: Binding affinity to CB2 receptor by competition binding assay. Summed up:
as §2

Experiment [11] concerns the target T1, Cannabinoid receptor 2. Description: Inverse agonist activity at CB2 receptor. It is filed as functional. Summed up:
as §1

T1 sequence (P34972 whole entry): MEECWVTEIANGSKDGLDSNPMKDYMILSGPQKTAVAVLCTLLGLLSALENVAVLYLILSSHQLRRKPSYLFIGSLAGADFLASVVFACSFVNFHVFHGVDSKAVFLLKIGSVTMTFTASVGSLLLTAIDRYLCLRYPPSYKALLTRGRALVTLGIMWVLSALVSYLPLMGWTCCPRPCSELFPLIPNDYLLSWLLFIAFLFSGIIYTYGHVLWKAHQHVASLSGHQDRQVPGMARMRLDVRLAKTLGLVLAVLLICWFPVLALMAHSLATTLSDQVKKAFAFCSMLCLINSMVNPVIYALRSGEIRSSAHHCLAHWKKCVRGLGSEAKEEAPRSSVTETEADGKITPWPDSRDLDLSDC
T2 sequence (P21554 whole entry): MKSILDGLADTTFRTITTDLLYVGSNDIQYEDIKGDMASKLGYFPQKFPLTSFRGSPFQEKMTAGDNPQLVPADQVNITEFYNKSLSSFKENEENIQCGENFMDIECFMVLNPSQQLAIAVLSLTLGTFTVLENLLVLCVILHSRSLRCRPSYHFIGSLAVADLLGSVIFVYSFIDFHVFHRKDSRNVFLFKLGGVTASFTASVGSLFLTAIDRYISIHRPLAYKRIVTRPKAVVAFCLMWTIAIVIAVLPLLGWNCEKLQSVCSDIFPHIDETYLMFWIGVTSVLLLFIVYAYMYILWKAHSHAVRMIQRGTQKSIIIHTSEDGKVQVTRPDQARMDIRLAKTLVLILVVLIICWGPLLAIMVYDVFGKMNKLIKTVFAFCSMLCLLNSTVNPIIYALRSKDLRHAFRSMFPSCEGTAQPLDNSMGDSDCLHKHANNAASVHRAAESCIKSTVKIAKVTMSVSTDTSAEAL

As for `COCCN1C(=O)/C(=N\NC(=O)c2ccccc2)c2ccc(OC)cc21`, the 50% effective concentration (EC50) on Cannabinoid receptor 2 [1] was 492 nM; on Cannabinoid receptor 1 [3] it was more than 10000 nM. Besides, on Cannabinoid receptor 2 [2], the Emax was -60%.

For `CCCCCCN1C(=O)/C(=N\NC(=O)c2ccccc2)c2ccc(OC)cc21`, the concentration giving a half-maximal response (EC50) at Cannabinoid receptor 2 [1] is 88.2 nM; on Cannabinoid receptor 1 [3], more than 10000 nM. Further, the Ki on Cannabinoid receptor 2 [4] and on Cannabinoid receptor 2 [6] was 89.9 nM throughout. For the same molecule, the Emax on Cannabinoid receptor 2 [2] was -92%. The outcome in the experiment with Rattus norvegicus [5] was Active.

Take `CCCCCN1C(=O)/C(=N\NC(=O)C(C)(C)O)c2ccc(OC)cc21`: the figures for the EC50 on Cannabinoid receptor 2 [1] and on Cannabinoid receptor 1 [3] were 14.7 nM and more than 10000 nM, respectively. Further, on Cannabinoid receptor 2 [2], the Emax was -99%.

On to `CCCCCN1C(=O)/C(=N\NC(=O)CC2CCCCC2)c2ccc(OC)cc21`, for which the concentration giving a half-maximal response (EC50) was 43 nM on Cannabinoid receptor 2 [1] and more than 10000 nM at Cannabinoid receptor 1 [3]. For the same molecule, the Emax at Cannabinoid receptor 2 [2] is -88%.

Consider `CCCCCN1C(=O)/C(=N\NC(=O)c2ccccc2)c2ccc(OC)cc21`, for which the Emax at Cannabinoid receptor 2 [2] was -108%; on Cannabinoid receptor 1 [7] it was 41%. Moreover, the EC50 on Cannabinoid receptor 1 [3] was found to be 263 nM.

As to `CCCCCN1C(=O)/C(=N\NC(=O)C2CCCCC2)c2ccc(OC)cc21`, the 50% effective concentration (EC50) at Cannabinoid receptor 2 [1] was 28.7 nM; at Cannabinoid receptor 1 [3] it was more than 10000 nM. For the same molecule, the Emax on Cannabinoid receptor 2 [2] is -105%.

Regarding `CCCCCN1C(=O)/C(=N\NC(=O)CN2CCOCC2)c2ccc(OC)cc21`, the 50% effective concentration (EC50) is 13.3 nM on Cannabinoid receptor 2 [1] and more than 10000 nM on Cannabinoid receptor 1 [3]. Further, the Emax at Cannabinoid receptor 2 [2] is -80%.

`CC1(Cc2ccccc2)COc2cc(C(=O)N3CCCCC3)ccc21` (centres undefined): the outcome in the experiment on Rattus norvegicus [8] was Active.

With `COc1ccc2c(c1)N(Cc1ccccc1)C(=O)/C2=N\NC(=O)c1ccccc1`, the Emax at Cannabinoid receptor 2 [2] is -96%. On Cannabinoid receptor 1 [3], the EC50 is more than 10000 nM.

In turn, `COc1ccc(C(=O)c2c(C)n(CCN3CCOCC3)c3cc(I)ccc23)cc1` gave a 50% effective concentration (EC50) at Cannabinoid receptor 2 [9] of 76.6 nM.

For the molecule `CN(c1ccc2c(c1)nc(Cc1ccc3c(c1)CCO3)n2CC1CCCCC1)S(=O)(=O)c1ccccc1`, the inhibition constant (Ki) on Cannabinoid receptor 2 [10] stood at 1.2 nM. This molecule also returned an Activity on Cannabinoid receptor 2 [4] of 0.7 nM. On Cannabinoid receptor 2 [11], this molecule yielded a 50% effective concentration (EC50) of 2.2 nM.

`COc1ccc2c(c1)N(CC1CCCCC1)C(=O)/C2=N\NC(=O)c1ccccc1`: the Emax was -82% at Cannabinoid receptor 2 [2] and 40.8% on Cannabinoid receptor 1 [7].

On to `CCCCCN1C(=O)/C(=N\NC(=O)CC(C)C)c2ccc(OC)cc21`, for which the EC50 at Cannabinoid receptor 2 [1] was 11.7 nM; at Cannabinoid receptor 1 [3] it was more than 10000 nM. Moreover, at Cannabinoid receptor 2 [2], the Emax is -78%.

With `COc1ccc2c(c1)N(CC1CCCCC1)C(=O)/C2=N\NC(=O)C1CCCCC1`, the EC50 at Cannabinoid receptor 2 [1] was 71.6 nM; on Cannabinoid receptor 1 [3] it was more than 10000 nM. Further, on Cannabinoid receptor 2 [2], the Emax was -69%.

With `COc1ccc2c(c1)N(CCC1CCCCC1)C(=O)/C2=N\NC(=O)c1ccccc1`, at Cannabinoid receptor 2 [2], the Emax was -104%. Further, the EC50 on Cannabinoid receptor 1 [3] is more than 10000 nM.

Take `CCCCCN1C(=O)/C(=N\NC(=O)OC(C)(C)C)c2ccc(OC)cc21`: the EC50 was 15.9 nM on Cannabinoid receptor 2 [1] and more than 10000 nM on Cannabinoid receptor 1 [3]. Besides, on Cannabinoid receptor 2 [2], the Emax was -97%.

For `CCCCCN1C(=O)/C(=N\NC(=O)C(C)(C)C)c2ccc(OC)cc21`, the EC50 at Cannabinoid receptor 2 [1] was 10 nM; on Cannabinoid receptor 1 [3] it was more than 10000 nM. The Emax at Cannabinoid receptor 2 [2] is -78%.

Turning to `CCCCN1C(=O)/C(=N\NC(=O)c2ccccc2)c2ccc(OC)cc21`, the Emax at Cannabinoid receptor 2 [2] is -95%. Moreover, on Cannabinoid receptor 1 [3], the EC50 is more than 10000 nM.
